The values that follow come from publication PMC4703501 (Leukemia, 2015).

For one assay, the system named is SNU-5. Briefly: GI50 growth inhibition assay. The class given is cell-based. Conditions: Homo sapiens, SNU-5, 96 h. The gist of the method:
(§1)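 Cell lines were grown in DMEM or RPMI with 10% FBS and pen-strep at 37°C, 5% CO₂, and were mycoplasma-negative. Cells were seeded at 2.5×10³ per 0.1 ml per well, and test compound was added 24 hrs later at the indicated concentrations. Viable cells were measured by resazurin (Cell Titer Blue) read-out 96 hrs post-treatment in duplicate wells.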

In the next assay the test system is SW480. Briefly: GI50 growth inhibition assay. The class given is cell-based. The following applies: Homo sapiens, SW480, 96 h. The gist of the method: as §1
Assay [1] concerns Granta 519 and Z138 cell lines. In words: MAP kinase pathway. The class given is cell-based, human. The following applies: 24 hrs.
For assay [2], the system named is primary patient-derived MCL cells (MEM1, MEM2). Briefly: Rb and AKT pathway western blot in primary MCL. The class given is cell-based, human. Conditions: both primary MCL samples, 18 hrs. The method, boiled down:
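Red cells were removed from primary MCL samples with ammonium chloride. Cells were then treated with increasing concentrations of test compound for 18 hrs and lysed in RIPA buffer (25mM Tris-HCl pH 7.5, 150mM NaCl, 1% NP40, 1% SDS, phosphatase inhibitors). […], nitrocellulose transfer and infrared imaging.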
For orientation: In western blotting, separated proteins are transferred to a membrane and probed.

The next assay relates to GRANTA-519. Briefly: GI50 growth inhibition assay. The class given is cell-based. The following applies: Homo sapiens, Granta-519, 96 h. The gist of the method:
as §1

Assay [3] deals with Granta 519 and Z138C cells. Briefly: PI3K/AKT/mTOR pathway western blot. The class given is cell-based, human. The following applies: 24 hours. The gist of the method: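 Granta 519 and Z138C cells (RPMI or DMEM, 10% FBS, pen-strep, 37°C, 5% CO₂) received vehicle or increasing concentrations of test compound for 24 hours. Whole-cell extracts were made in NP-40 lysis buffer (Tris pH 7.4, NaF, Na₃VO₄), run on SDS-PAGE and blotted to nitrocellulose. Detection used infrared imaging, GAPDH was the loading control, and 4 independent experiments were done.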

Each structure is given as a SMILES string.

`CN1CCN(c2ccc(Nc3ncc4cc(C#N)c(=O)n(C5CCCC5)c4n3)cc2)CC1` [ON123300, 8-cyclopentyl-2-[4-(4-methyl-piperazin-1-yl)-phenylamino]-7-oxo-7,8-dihydro-pyrid o[2,3-d]pyrimidine-6-carbonitrile] gave a GI50 in the assay on SNU-5 of 200 nM. Also, in the assay on SW480, growth was halved (GI50) at 100 nM. For the same molecule, the “phosphorylation status of MEK or ERK kinases” value in assay [1] was “neither ON123300 nor PD0332991 has any effect”. Besides, in assay [2], the “levels of Rb and AKT phosphorylation” value is “reductions in the levels of Rb and AKT phosphorylation”; the “phosphorylation of S6RB” value is “inhibited”. Further, the GI50 with GRANTA-519 is 35 nM. Moreover, in assay [3], the “AKT Ser473 phosphorylation” value was “inhibition of AKT Ser473 phosphorylation”; the FOXO1 phosphorylation result was “inhibition of FOXO1 phosphorylation”; the “mTOR phosphorylation at Ser2481” value is on record as “inhibition of mTOR phosphorylation at Ser2481”; the “phosphorylation of 4EBP1 and S6RB” value is “inhibited”.

Broadly, the GI50 is the concentration that inhibits growth by half. High values mean lower sensitivity of the cells, low ones greater sensitivity of the cells.
